From ChEMBL document CHEMBL5058577, “EUbOPEN Chemogenomics Library 2 (Multiplex)” (2022)

Test system: U2OS
Assay: Multiplex assay against U2OS
Type: toxicity, cell-based
Conditions: human
Summary of the method: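 Compound was added to live cells that had been stained at seeding with Hoechst33342, BioTracker Green Microtubule Cytoskeleton Dye, MitoTracker Red and Annexin V Alexa Fluor 680, and imaging followed on a CQ1 microscope at 37°C and 5% CO2. CellPathfinder machine-learning gating divided cells into Hoechst high-intensity objects or normal cells, normal cells into healthy, pyknosed or fragmented nuclei, and pyknosed cells into mitotic or apoptotic. Tubulin, mitochondrial-mass and membrane-permeability phenotypes are per cents of healthy-nucleus cells.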

[1] = 12 h, 1 µM, compound concentration 1 uM, replicate 1
[2] = 12 h, 1 µM, compound concentration 1 uM, replicate 2
[3] = 12 h, 10 µM, compound concentration 10 uM, replicate 1
[4] = 12 h, 10 µM, compound concentration 10 uM, replicate 2
[5] = 24 h, 1 µM, compound concentration 1 uM, replicate 1
[6] = 24 h, 1 µM, compound concentration 1 uM, replicate 2
[7] = 24 h, 10 µM, compound concentration 10 uM, replicate 1
[8] = 24 h, 10 µM, compound concentration 10 uM, replicate 2
[9] = 48 h, 1 µM, compound concentration 1 uM, replicate 1
[10] = 48 h, 1 µM, compound concentration 1 uM, replicate 2
[11] = 48 h, 10 µM, compound concentration 10 uM, replicate 1
[12] = 48 h, 10 µM, compound concentration 10 uM, replicate 2

CCc1cc2cc(NS(=O)(=O)c3ccc(C#N)cc3)ccc2n(CC)c1=O
Population Apoptotic (%) [1]: 88% | Population Fragmented Nuclei (%) [1]: 30% | Population Healthy Nuclei (%) [1]: 60% | Population Hoechst High Intensity Objects (%) [1]: 3% | Population Membrane Permeable-Phenotype (%) [1]: 4% | Population Mitochondria Different-Phenotype (%) [1]: 2% | Population Mitotic Cells (%) [1]: 11% | Population Normal (%) [1]: 96% | Population Pyknosed Nuclei (%) [1]: 9% | Population Tubulin-Different-Phenotype (%) [1]: 2% | Total Cell Count [1]: 286 | Population Apoptotic (%) [2]: 100% | Population Fragmented Nuclei (%) [2]: 26% | Population Healthy Nuclei (%) [2]: 70% | Population Hoechst High Intensity Objects (%) [2]: 1% | Population Membrane Permeable-Phenotype (%) [2]: 8% | Population Mitotic Cells (%) [2]: 0% | Population Normal (%) [2]: 98% | Population Pyknosed Nuclei (%) [2]: 3% | Population Tubulin-Different-Phenotype (%) [2]: 7% | Total Cell Count [2]: 113 | Population Apoptotic (%) [3]: 66% | Population Fragmented Nuclei (%) [3]: 28% | Population Healthy Nuclei (%) [3]: 64% | Population Hoechst High Intensity Objects (%) [3]: 2% | Population Membrane Permeable-Phenotype (%) [3]: 9% | Population Mitochondria Different-Phenotype (%) [3]: 3% | Population Mitotic Cells (%) [3]: 33% | Population Normal (%) [3]: 97% | Population Pyknosed Nuclei (%) [3]: 6% | Population Tubulin-Different-Phenotype (%) [3]: 4% | Total Cell Count [3]: 220 | Population Apoptotic (%) [4]: 87% | Population Fragmented Nuclei (%) [4]: 13% | Population Healthy Nuclei (%) [4]: 80% | Population Membrane Permeable-Phenotype (%) [4]: 6% | Population Mitotic Cells (%) [4]: 12% | Population Pyknosed Nuclei (%) [4]: 5% | Total Cell Count [4]: 139 | Population Apoptotic (%) [5]: 85% | Population Fragmented Nuclei (%) [5]: 29% | Population Healthy Nuclei (%) [5]: 61% | Population Hoechst High Intensity Objects (%) [5]: 2% | Population Membrane Permeable-Phenotype (%) [5]: 9% | Population Mitochondria Different-Phenotype (%) [5]: 2% | Population Mitotic Cells (%) [5]: 14% | Population Normal (%) [5]: 97% | Population Pyknosed Nuclei (%) [5]: 8% | Population Tubulin-Different-Phenotype (%) [5]: 6% | Total Cell Count [5]: 335 | Population Apoptotic (%) [6]: 88% | Population Fragmented Nuclei (%) [6]: 16% | Population Healthy Nuclei (%) [6]: 75% | Population Hoechst High Intensity Objects (%) [6]: 1% | Population Membrane Permeable-Phenotype (%) [6]: 7% | Population Mitochondria Different-Phenotype (%) [6]: 7% | Population Mitotic Cells (%) [6]: 11% | Population Normal (%) [6]: 98% | Population Pyknosed Nuclei (%) [6]: 7% | Population Tubulin-Different-Phenotype (%) [6]: 3% | Total Cell Count [6]: 126 | Population Apoptotic (%) [7]: 95% | Population Fragmented Nuclei (%) [7]: 23% | Population Healthy Nuclei (%) [7]: 67% | Population Hoechst High Intensity Objects (%) [7]: 3% | Population Membrane Permeable-Phenotype (%) [7]: 4% | Population Mitochondria Different-Phenotype (%) [7]: 2% | Population Mitotic Cells (%) [7]: 4% | Population Normal (%) [7]: 96% | Population Pyknosed Nuclei (%) [7]: 9% | Population Tubulin-Different-Phenotype (%) [7]: 1% | Total Cell Count [7]: 263 | Population Apoptotic (%) [8]: 80% | Population Fragmented Nuclei (%) [8]: 14% | Population Healthy Nuclei (%) [8]: 79% | Population Membrane Permeable-Phenotype (%) [8]: 6% | Population Mitotic Cells (%) [8]: 20% | Population Pyknosed Nuclei (%) [8]: 6% | Population Tubulin-Different-Phenotype (%) [8]: 2% | Total Cell Count [8]: 159 | Population Apoptotic (%) [9]: 89% | Population Fragmented Nuclei (%) [9]: 21% | Population Healthy Nuclei (%) [9]: 70% | Population Hoechst High Intensity Objects (%) [9]: 2% | Population Membrane Permeable-Phenotype (%) [9]: 6% | Population Mitochondria Different-Phenotype (%) [9]: 3% | Population Mitotic Cells (%) [9]: 10% | Population Normal (%) [9]: 97% | Population Pyknosed Nuclei (%) [9]: 8% | Population Tubulin-Different-Phenotype (%) [9]: 2% | Total Cell Count [9]: 450 | Population Apoptotic (%) [10]: 84% | Population Fragmented Nuclei (%) [10]: 19% | Population Healthy Nuclei (%) [10]: 73% | Population Hoechst High Intensity Objects (%) [10]: 3% | Population Mitochondria Different-Phenotype (%) [10]: 5% | Population Mitotic Cells (%) [10]: 15% | Population Normal (%) [10]: 96% | Population Pyknosed Nuclei (%) [10]: 6% | Population Tubulin-Different-Phenotype (%) [10]: 3% | Total Cell Count [10]: 192 | Population Apoptotic (%) [11]: 88% | Population Fragmented Nuclei (%) [11]: 18% | Population Healthy Nuclei (%) [11]: 72% | Population Hoechst High Intensity Objects (%) [11]: 3% | Population Membrane Permeable-Phenotype (%) [11]: 6% | Population Mitochondria Different-Phenotype (%) [11]: 2% | Population Mitotic Cells (%) [11]: 11% | Population Normal (%) [11]: 96% | Population Pyknosed Nuclei (%) [11]: 9% | Population Tubulin-Different-Phenotype (%) [11]: 3% | Total Cell Count [11]: 387 | Population Apoptotic (%) [12]: 96% | Population Fragmented Nuclei (%) [12]: 15% | Population Healthy Nuclei (%) [12]: 73% | Population Hoechst High Intensity Objects (%) [12]: 2% | Population Membrane Permeable-Phenotype (%) [12]: 8% | Population Mitochondria Different-Phenotype (%) [12]: 3% | Population Mitotic Cells (%) [12]: 3% | Population Normal (%) [12]: 97% | Population Pyknosed Nuclei (%) [12]: 11% | Population Tubulin-Different-Phenotype (%) [12]: 7% | Total Cell Count [12]: 248
